Experimental data gathered from unrelated publications.
Protocols differ between the studies behind these lines.
Target: Serine/threonine-protein kinase Nek2 (NEK2, Homo sapiens, UniProt P51955)
Residues used in one study (P51955 1-445): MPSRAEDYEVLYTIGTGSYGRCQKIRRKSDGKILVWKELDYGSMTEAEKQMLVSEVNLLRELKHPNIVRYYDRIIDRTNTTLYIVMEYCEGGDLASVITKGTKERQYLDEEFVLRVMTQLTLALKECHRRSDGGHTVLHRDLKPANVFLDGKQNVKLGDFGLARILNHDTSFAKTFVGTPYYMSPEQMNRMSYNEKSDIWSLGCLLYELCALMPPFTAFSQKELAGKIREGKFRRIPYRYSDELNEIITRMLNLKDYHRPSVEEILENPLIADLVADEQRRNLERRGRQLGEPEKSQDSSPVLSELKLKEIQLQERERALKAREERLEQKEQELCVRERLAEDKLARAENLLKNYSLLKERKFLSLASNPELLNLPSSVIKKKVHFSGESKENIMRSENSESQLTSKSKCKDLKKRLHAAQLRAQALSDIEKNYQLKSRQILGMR

COc1cc(Nc2ncc(F)c(Nc3ccc4c(n3)NC(=O)C(C)(C)O4)n2)cc(OC)c1OC — inhibition (binding, competition with immobilised ligand; 10 µM): 83%
Cc1nn(C)cc1-c1nc2c(N3CCN(Cc4ccc(Cl)cc4)CC3)c(Cl)cnc2[nH]1 — remaining binding (binding, competition with immobilised ligand; 1 µM): 100%
Nc1ncc(-c2nc(N3CCOCC3)nc(N3CCOCC3)n2)c(C(F)F)n1 — remaining binding (binding, competition with immobilised ligand; 10 µM): 87%
O=c1[nH]c2ccccc2n1C1CCN(Cc2ccc(-c3[nH]c4cc5ncnc5cc4nc3-c3ccccc3)cc2)CC1 — remaining signal (cell-free assay; 0.5 µM): 96.8%
N#CC1(c2ccccn2)CCN(Cc2cc(C(=O)O)c(=O)n3ccccc23)CC1 — remaining binding (cell-free assay, competition with immobilised ligand; 1 µM): 100%
CC(C)(C)c1cc(C=C(C#N)C#N)cc(Br)c1O — remaining activity (enzyme activity, inhibitor; 0.5 µM): 96%
C#Cc1n[nH]c2c(-c3cn(C(C)c4ccccn4)c(=O)[nH]c3=O)cc(F)cc12 (stereo not drawn) — inhibition (enzyme activity, inhibitor; 1 µM): -4.6%
Cn1cncc1[C@](O)(COc1ccc(C#N)cc1-c1ccc(OC(F)(F)F)cc1)c1ccc(C#N)cc1 — remaining binding (cell-free assay, competition with immobilised ligand; 1 µM): 100%
Cn1cc(-c2cc(F)cc(N3CCn4c(cc5c4CCCC5)C3=O)c2CO)cc(Nc2ccc(N3CCN(C4COC4)CC3)cn2)c1=O — inhibition (enzyme activity, inhibitor; 0.1 µM): 10%
COc1ncccc1-c1cnn2ccc(N3CCN(C(=O)OC(C)C)CC3)nc12 — remaining binding (binding, competition with immobilised ligand; 1 µM): 86%
C#Cc1n[nH]c2c(-c3cn([C@@H](C)c4ccccc4)c(=O)[nH]c3=O)cc(F)cc12 — inhibition (enzyme activity, inhibitor; 0.1 µM): 0.5%
Cn1cc(-c2cccc(N3CCc4c(sc5c4CC(C)(C)C5)C3=O)c2CO)cc(Nc2ccncn2)c1=O — inhibition (enzyme activity, inhibitor; 1 µM): 4%
